# Source: PubChem
# CSC inhib = cancer stem cell inhibition | cancer stem cell-like cells viability, luminescence | inhibition, % at 7.5 µM | 300,000 compounds, 1.1% hits | AID 2717; in the data active means inhibition above about 75%; inconclusive means no clear call, values can overlap the other calls; tested in HMLE shEcad cells
# T cruzi repl = blocks replication of Trypanosoma cruzi. 300,000 compounds, 1.4% hits. AID 1885. inhibition, % (test concentration not listed). T. cruzi beta-gal in NIH3T3, luminescence, 90 h;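 active means mean inhibition across valid replicates above about 55%, limit read from the data; inconclusive means mean below that limit but half or more replicates reach it; inactive means mean below it, under half of replicates reach it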;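 further: signal also drops with host cell toxicity which is not excluded here; higher percent means less beta-gal luminescence so fewer parasites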
#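 Material: NIH/3T3 host cells with β-galactosidase reporter T. cruzi; Input: 5,000 host fibroblasts per well; Medium: DMEM, 2% fetal bovine serum; Compound: 50 nL DMSO compound solution per well; Schedule: 3 h host attachment, then at least 90 h co-culture; Detection: luminescent β-galactosidase signal after 60 min lysis.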
# SKKanGAS inh = inhibitors of SKKanGAS S. pyogenes growth in kanamycin (SK-promoter or general growth effect); BacTiter-Glo, 6 h; inhibition, % at 7.5 µM; 300,000 compounds, 1.3% hits; AID 1662;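 active means mean replicate score, as percent of positive control median, at least 50; inconclusive means mean below 50 but one replicate at or above 50; inactive means mean and every replicate below 50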;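 further: strain carries kanamycin resistance gene driven by streptokinase promoter and grows in 40 µg/ml kanamycin; loss of luminescence reflects streptokinase promoter inhibition or plain growth inhibition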
# aSyn UTR inh = 5' untranslated region of α-synuclein, MLPCN primary screen; alpha-synuclein 5'UTR reporter, inhibitor activity; inhibition, % (tested at 7.5 µM); 300,000 compounds, 0.82% hits; in the data active means inhibition above about 60%; inconclusive means no clear call, values can overlap the other calls;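 further: H4 neuroglioblastoma cells stably carrying SNCA 5'UTR luciferase fusion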
# Mdm2 MdmX PPI = human Mdm2/MdmX binding inhibition; O15151+Q00987; SaOS-2 split-luciferase Mdm2/MdmX complementation, luminescence; inhibition, % at 8 µM; 330,000 compounds, 3% hits; AID 485346;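 active means inhibition of at least 50% at 8 µM in the primary screen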
# Target sequence (O15151 whole entry, looked up): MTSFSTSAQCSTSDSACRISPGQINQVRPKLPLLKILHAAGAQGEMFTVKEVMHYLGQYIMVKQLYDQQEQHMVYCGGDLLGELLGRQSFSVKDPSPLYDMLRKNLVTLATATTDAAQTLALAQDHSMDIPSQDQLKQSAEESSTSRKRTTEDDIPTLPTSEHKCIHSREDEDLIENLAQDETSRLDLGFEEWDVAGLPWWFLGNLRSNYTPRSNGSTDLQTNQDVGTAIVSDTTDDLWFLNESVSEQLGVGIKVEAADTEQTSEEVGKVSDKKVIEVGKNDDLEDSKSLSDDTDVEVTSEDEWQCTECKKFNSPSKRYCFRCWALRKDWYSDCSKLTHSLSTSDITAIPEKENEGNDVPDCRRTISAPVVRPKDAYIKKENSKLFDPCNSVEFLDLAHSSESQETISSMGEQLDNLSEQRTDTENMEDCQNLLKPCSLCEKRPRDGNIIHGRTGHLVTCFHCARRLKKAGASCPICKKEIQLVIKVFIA
# Target sequence (Q00987 whole entry, looked up): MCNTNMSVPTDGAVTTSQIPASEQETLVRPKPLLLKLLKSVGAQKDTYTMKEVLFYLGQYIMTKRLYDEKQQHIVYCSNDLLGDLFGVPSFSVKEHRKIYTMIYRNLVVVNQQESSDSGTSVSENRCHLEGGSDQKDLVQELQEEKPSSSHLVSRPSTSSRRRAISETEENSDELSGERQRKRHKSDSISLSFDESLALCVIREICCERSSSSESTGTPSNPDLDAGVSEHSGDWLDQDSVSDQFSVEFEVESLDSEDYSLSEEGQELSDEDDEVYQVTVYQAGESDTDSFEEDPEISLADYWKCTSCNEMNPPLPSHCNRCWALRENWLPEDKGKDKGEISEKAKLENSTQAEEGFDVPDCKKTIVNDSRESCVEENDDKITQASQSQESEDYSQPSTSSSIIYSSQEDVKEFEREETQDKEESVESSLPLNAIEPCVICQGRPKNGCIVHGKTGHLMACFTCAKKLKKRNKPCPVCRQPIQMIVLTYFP
# A number is an active result; 0 = inactive; ? = inconclusive; - = not tested or not shown. Shown are actives, neighbours in structure and some others; about 5.4% of the full set was active somewhere.
SMILES,CSC inhib,T cruzi repl,SKKanGAS inh,aSyn UTR inh,Mdm2 MdmX PPI
Cc1c(C(=O)Nc2ccc(Oc3ccccc3)cc2)sc2nc3n(c(=O)c12)CCC3,-,0,56,0,0
C/C(=N/NC(=O)c1cccs1)c1c(C)[nH]n(-c2nc3ccccc3s2)c1=O,0,0,55,0,0
COc1ccc(C(C(=O)NC2CCCCC2)N(C(=O)CCl)c2cccc(Cl)c2)cc1 (centres undefined),109,0,0,0,-
CC(NC(=O)CNC(=S)N(Cc1ccccc1)Cc1cccnc1)c1ccccc1 (centres undefined),0,55,0,0,0
N#Cc1ccc(-c2c(-c3ccccc3)ncc3cc(F)ccc23)cc1,0,-,-,-,0
O=C(N/C(=C/c1ccc(F)cc1)C(=O)N1CCCC1)c1ccccc1,-,0,0,0,0
COc1cc(OC)cc(-c2c(C#Cc3ccsc3)c3cc(-c4cc(OC)c(OC)c(OC)c4)ccc3n2C)c1,0,-,-,-,0
Cn1c(=O)c([N+](=O)[O-])c(Cl)c2ccccc21,-,88,0,0,-
Cc1c(C)c(C)c2[nH]c(-c3ccc4c(c3)OCO4)nc2c1C,-,58,0,0,0
CC(=O)c1ccc(N2CCN(c3ccc(S(=O)(=O)NCCCN(C)C)cc3[N+](=O)[O-])CC2)cc1,82,0,0,0,0
Cc1cc(C(=O)Nc2nc3c(s2)CCCC3)cs1,85.9,0,0,0,0
COc1cc(Cl)c(C)cc1NC(=O)CNC(C)c1ccccc1OC (centres undefined),0,0,0,0,0
COc1ccc(C)cc1NC(=O)C1CCN(S(=O)(=O)c2ccc3c(c2)NC(=O)CO3)CC1,0,0,0,0,0
O=C(CCc1nc2ccccc2c(=O)[nH]1)N1CCN(C/C=C/c2ccccc2)CC1,0,81.7,0,0,0
CCn1c(SCC(=O)Nc2ncc(C(F)(F)F)cc2Cl)nnc1-c1ccccc1,0,0,0,0,0
O=C(Nc1ccc(F)cc1)c1ccccc1NS(=O)(=O)N1CCCC1,0,0,0,0,0
COc1ccc(N2C3=C(CC4=C2CC(C)(C)CC4=O)C(=O)CC(C)(C)C3)cc1,0,64,0,0,0
Cc1ccc(NC(=O)C2CCN(c3cnccn3)CC2)cc1,0,63,0,0,0
C/C(=N\Nc1cccc(C(F)(F)F)c1)c1ccc(O)cc1,0,0,0,0,0
CCOC(=O)c1ccc(N2CCN(c3ccccc3F)CC2)c(NC(=O)Nc2cccc(OC)c2)c1,0,70,0,0,0
Cc1cccc(N2C(=O)C(O)=C(C(=O)c3cccs3)C2c2cccc(Oc3ccccc3)c2)n1 (centres undefined),0,0,65.5,0,0
CCOC(=O)C1=C(C)N=c2s/c(=C\c3ccc(OCC(=O)O)cc3)c(=O)n2C1c1ccc(Cl)cc1 (centres undefined),-,0,0,0,0
CC(C)C[C@H](NC(=O)c1[nH]cnc1C(=O)N[C@H](C)c1ccccc1)C(=O)OCc1ccccc1,0,0,73,0,0
Fc1ccc2nc(Nc3nc4cc5c(cc4s3)OCO5)sc2c1,0,0,60,0,0
Cc1ccc2nc(NC(=O)C3CCN(S(=O)(=O)c4cccs4)CC3)sc2c1,0,0,0,0,0
SMILES,CSC inhib,T cruzi repl,SKKanGAS inh,aSyn UTR inh,Mdm2 MdmX PPI
Cc1cc(Nc2cccc(F)c2)nc(-c2ccccc2O)n1,102,56,0,0,0
O=C(CCc1nnc2ccc(N3CCC4(CC3)OCCO4)nn12)NCc1ccc(F)cc1,0,0,0,0,0
CCn1c(-c2ccc(N(C)C)cc2)nc2ccccc21,0,58,0,0,0
Cc1cccc2cc(CN(Cc3cccnc3)C(=O)c3ccccc3F)c(Cl)nc12,0,60.6,0,0,0
Cn1cc(CCC(=O)NCc2ccc(Cl)cc2)c2ccccc21,0,0,0,0,0
CN1CCC(N(C)S(=O)(=O)c2ccc(C(C)(C)C)cc2)CC1,0,65,0,0,0
COc1ccc(C)cc1NC(=O)c1ccc([N+](=O)[O-])cc1[N+](=O)[O-],0,71,0,0,0
COc1ccc(C(=O)/C=C/c2ccccc2)c(OC)c1,0,0,0,0,0
O=c1c([N+](=O)[O-])cc(C(F)(F)F)cn1Cc1c(Cl)cccc1Cl,0,0,0,0,0
Cc1nn(CC(=O)Nc2ccc3c(c2)OCO3)c(C)c1Cl,0,0,0,0,0
C/C(Cn1cnc([N+](=O)[O-])n1)=N/NC(=O)COc1c(Cl)cc(Cl)cc1Cl,0,62,0,0,0
N#C/C(=N\Nc1ccccc1)C(N)=S,0,0,0,0,0
